Bioassay records as filed in PubChem.
Only some compounds are listed: those with a hit (about 0.29% of all), similar ones and a draw of the others.
PKA-R1A activ: PKA-R1A complex activation; actives 0.083% (n = 340,000); AID 504707; activation, % at 11.4 µM; PKA-R1A dissociation, Cy5-IP20 fluorescence polarization; scaled: DMSO 0%, 113 µM cGMP 100%;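 active = percent activation above the mean of all tested compounds plus 3 SD, cut at about 19% in these data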;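 note: higher means more PKAc released from R1A so a rise in polarization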
proCasp7 act: counter-screen for procaspase-3 activators: activators of human procaspase-7; P55210; recombinant procaspase-7, Ac-DEVD-pNA absorbance 405 nm; D23A/D198A/D206A triple mutant, cannot self-cleave; scale: DMSO 0, 5 µM enzyme 100; activation, % at 8.5 µM; actives 0.093% (n = 330,000); AID 463210;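 active = percent activation above the screen-wide mean plus 3 SD, cut at about 25% in these data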
Target sequence (P55210 whole entry D23A/D198A/D206A): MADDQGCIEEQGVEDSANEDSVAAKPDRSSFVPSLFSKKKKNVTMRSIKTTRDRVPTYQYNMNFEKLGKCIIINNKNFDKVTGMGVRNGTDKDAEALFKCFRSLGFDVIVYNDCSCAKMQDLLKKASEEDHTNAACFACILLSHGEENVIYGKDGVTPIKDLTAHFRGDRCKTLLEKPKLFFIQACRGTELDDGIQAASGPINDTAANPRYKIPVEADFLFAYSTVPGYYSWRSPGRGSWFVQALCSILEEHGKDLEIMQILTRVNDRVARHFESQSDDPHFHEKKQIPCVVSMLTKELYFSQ
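signal = Epi-absorbance of released pNA at 405 nm, two timepoints | assay system = Uncleavable procaspase-7 mutant enzyme | reagent = Ac-DEVD-pNA substrate, 400 µM as added | times = 1 h enzyme–compound preincubation and 2 h substrate reaction, both 25 °C | benchmarks = low DMSO alone, high DMSO plus 5 µM PC-7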
PKA-R2B activ: activators of human PKA-R2B complex. P22694+P31323. PKA-R2B holoenzyme dissociation, Cy5-IP20 fluorescence polarization; R2B truncated from residue 108, S112A mutant; 0% DMSO only, 100% 113 µM cGMP. activation, % at 11.4 µM. actives 0.079% (n = 340,000);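 active = activation above a cutoff set at the mean over all compounds plus 3 SD, cut at about 18% in these data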;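 note: higher means more holoenzyme dissociation and a rise in polarization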
procasp3 activ: activates human procaspase-3. actives 0.11% (n = 330,000). activation, % at 8.5 µM. recombinant procaspase-3 D3A, Ac-DEVD-pNA absorbance 405 nm. AID 463141;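 active = activation above the mean of all tested compounds plus 3 SD, cut at about 21% in these data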;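 note: 0% = DMSO alone and 100% = DMSO wells spiked with extra 5 µM PC-3 D3A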
Target sequence (P42574 whole entry D9A/D28A/D175A): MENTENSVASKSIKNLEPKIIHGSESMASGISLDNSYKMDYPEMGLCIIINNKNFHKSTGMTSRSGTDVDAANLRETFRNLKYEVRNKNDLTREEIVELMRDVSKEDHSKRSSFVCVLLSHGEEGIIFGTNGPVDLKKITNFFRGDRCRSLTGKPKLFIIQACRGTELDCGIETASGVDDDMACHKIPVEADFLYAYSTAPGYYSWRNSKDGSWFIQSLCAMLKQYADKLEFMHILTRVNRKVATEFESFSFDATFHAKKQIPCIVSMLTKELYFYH
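Compound: 8.5 µM single point, 0.8% DMSO / Material: Autoprocessing-dead procaspase-3 D3A mutant enzyme / Timing: 1 h preincubation plus 2 h reaction at 25 °C / Medium: Zinc-free HEPES/NaCl buffer with 0.01% Triton X-100 at pH 7.4 / Technique: 405 nm absorbance of p-nitroaniline, reads at 0 and 120 min / Repeats: one well per compound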
proCasp7 act trip: counter-screen for procaspase-3 activators: activators of human procaspase-7 | shares compounds with procasp3 activ | recombinant procaspase-7, Ac-DEVD-pNA absorbance; asp23/198/206-to-Ala mutant, cannot self-cleave | activation, % at 8.5 µM | 210 tested, under 10 active | AID 488941;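 active = mean activation above a set limit taken from an earlier procaspase-7 screen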;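 note: 0% = DMSO wells and 100% = DMSO plus 5 µM procaspase-7 enzyme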
proCasp3 confirm: confirmation of human procaspase-3 activators; shares compounds with procasp3 activ; recombinant PC-3 D3A, Ac-DEVD-pNA absorbance 405 nm; 100% is higher-enzyme control; activation, % at 8.5 µM; actives 10% (n = 210); AID 488954;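 active = mean activation above a set limit carried over from the earlier primary screen, cut at about 22% in these data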
PC3 dual counter: counter-screen for dual procaspase-3/7 activators: human procaspase-3 activation. shares compounds with proCasp7 act. recombinant PC-3 D3A, Ac-DEVD-pNA absorbance 405 nm; aspartates 9, 28, 175 changed to alanine; 100% = enzyme control. activation, % at 8.5 µM. 290 tested, under 10 active. AID 493114;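 active = mean percent activation across triplicates above a set limit taken from the earlier primary procaspase-3 screen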;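 note: 0% = DMSO wells and 100% = DMSO wells with 5 µM added PC-3 D3A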
PC7 dual conf: activates human procaspase-7, confirming dual procaspase activators; 290 tested, under 10 active; activation, % at 8.5 µM; AID 493115; recombinant procaspase-7, Ac-DEVD-pNA absorbance 405 nm; D23A/D198A/D206A mutant that cannot self-cleave; shares compounds with proCasp7 act;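 active = mean activation above a set limit carried over from the earlier primary screen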;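 note: 0% = DMSO only and 100% = DMSO with added 5 µM PC-7 enzyme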
Active calls of the source: *; . = no result shown.

SMILES	PKA-R1A activ	proCasp7 act	PKA-R2B activ	procasp3 activ	proCasp7 act trip	proCasp3 confirm	others
Cc1cccc(C2=NN(c3ccc(Br)cc3)[C@@H](C(=O)N3CCOC3=O)[C@@H]2c2ccc(Cl)cc2)c1	-2.5	24.8	-2.6	23.2*	-20.9	-13.1
Cc1c(O)ccc2c(CN3CCOCC3)cc(=O)oc12	-10.9	21.8	-5.3	21.5*	-19.4	-12.9
CC(=O)c1ccccc1C(=O)N(C)C1CCCN(Cc2ccccc2F)C1 (stereo not given)	-17.9	-1.7	-5.9	3.8	.	.
CC(C)CCNC(=O)CCc1nnc2n(CCCOC(C)C)c(=O)c3ccccc3n12	-10.6	8.9	-1.0	4.2	.	.
O=C(COc1ccc(-c2nnco2)cc1)Nc1c(Cl)cccc1C(F)(F)F	0.5	2.1	7.0	9.5	.	.
CCCCCCN1C=CC(=C/C=C(\C#N)C(=O)OCC)C=C1	9.0	-20.2	-0.3	24.4*	-20.6	-8.9
O=C1OCCN1C(=O)[C@H]1[C@H](c2ccc(Cl)cc2)C(c2cccc(Cl)c2)=NN1c1ccccc1	-6.1	18.4	-3.8	23.1*	-21.5	-13.9
COc1ccc2oc(C(=O)OCC(=O)Nc3cc(S(=O)(=O)N4CCOCC4)ccc3C)c(C)c2c1	-7.2	0.8	-8.0	1.1	.	.
COc1ccc2sc(-c3ccc(SC)cc3)c(C#CC(C)(C)O)c2c1	-7.9	-4.6	-4.7	-0.9	.	.
COc1ccc(-c2noc(CCC(=O)Nc3cccc(C(=O)NC4CC4)c3)n2)cc1OC	7.2	.	9.3	.	.	.
O=C(CN1C(=O)c2cccc3cccc1c23)NCc1ccc2c(c1)OCO2	-0.2	2.4	-2.0	29.1*	2.1	1.7
OC[C@@H]1[C@@H](c2ccc(Cl)cc2)C(c2ccc(F)cc2)=NN1c1ccccc1	3.0	17.2	-11.7	24.2*	-20.4	-15.8
COc1ccccc1OCCCCNC(C)(C)C	-1.4	8.1	-4.3	26.3*	2.4	2.0
CCN1C(=O)c2cccc3c(S(=O)(=O)N(C(C)=O)c4ccc(OC(C)=O)cc4)ccc1c23	-0.5	-0.3	-5.1	23.7*	-21.8	-11.9
O=C(NCc1cccs1)C1CCC(=O)N(Cc2cccc(C(F)(F)F)c2)C1 (stereo not given)	4.6	-6.0	0.6	41.8*	2.1	2.1
CC(=O)c1c(C)[nH]c(C(=O)NC2CCCCC2)c1C	-0.1	2.0	-3.6	-4.8	.	.
CCc1cccc(NC(=O)c2cc(S(=O)(=O)N3CCCCC3)ccc2N2CCOCC2)c1	-4.3	.	-5.1	.	.	.
O=C1OCCN1C(=O)[C@H]1[C@H](c2ccc(F)cc2)C(c2cccc(Cl)c2)=NN1c1ccc(Br)cc1	4.0	15.1	-4.6	19.3	.	.
Cc1ccc(S(=O)(=O)N(CC(=O)N2CCCCCC2)c2ccccc2)cc1	-9.8	0.5	-8.5	1.8	.	.
C=CCNC(=S)N/N=C/c1ccc(C(F)(F)F)cc1	2.5	-0.1	-2.2	-0.3	.	.
Cc1ccc(N2N=C(c3ccc(F)cc3)CC2c2ccco2)cc1 (stereo not given)	4.8	-7.7	-1.9	-12.6	.	.
CC(C)Oc1cccc(C(=O)Nc2ncn[nH]2)c1	-4.0	4.5	2.5	-6.4	.	.
N#Cc1c(N)n(C2CCCCC2)c2nc3ccccc3nc12	-2.4	62.1*	1.6	13.2	.	.	PC3 dual counter=-28.7;PC7 dual conf=-36.1
C=CCNC(=S)N/N=C/c1ccc(N(CC)Cc2ccccc2)cc1	-12.2	37.1*	-16.7	24.0*	.	.	PC3 dual counter=-19.1;PC7 dual conf=-13.9
Oc1ccc(C2=NN(c3ccccc3)C(c3ccc(F)cc3)C2)cc1 (stereo not given)	-8.2	36.5*	-8.3	20.1	.	.	PC3 dual counter=-30.0;PC7 dual conf=-35.0
SMILES	PKA-R1A activ	proCasp7 act	PKA-R2B activ	procasp3 activ	proCasp7 act trip	proCasp3 confirm	others
CCCCn1c(N)c(N(CC(C)C)C(=O)C2CC(=O)N(c3ccc(C)cc3)C2)c(=O)[nH]c1=O (stereo not given)	-2.9	-6.8	0.9	22.2*	-0.7	4.7
CC(=O)Oc1c(-c2ccc(Br)o2)oc2ccccc2c1=O	1.9	24.2	5.4	26.5*	-4.1	21.5*
CN(Cc1ccc(F)cc1)C(=O)CNC(=O)C1CCCCC1	-8.1	0.0	1.5	3.0	.	.
CCOc1ccc(NC(=O)CN(C)C(=O)c2ccc(=O)[nH]c2)cc1OCC	-6.2	.	-16.8	.	.	.
C=CCn1c(SCC(=O)NCc2ccco2)nnc1C1CCCCC1	11.9	3.6	2.0	2.8	.	.
COCCNC(=O)COCc1cc(-c2ccc3c(c2)OCO3)on1	-9.1	6.4	-1.0	-3.8	.	.
COc1ccc(CN=Cc2c(C(=O)O)[nH]c3ccccc23)cc1	2.1	-5.8	-0.7	-0.5	.	.
Cc1ccc(-c2cc(C(F)(F)F)c(C#N)c(SCCC#N)n2)o1	-16.9	12.1	-3.9	22.2*	41.0*	52.1*
COC(=O)C1C(O)=C(C=Nc2ccc(N)cc2)C(=O)CC1(C)C (stereo not given)	4.4	35.9*	-8.1	11.4	.	.	PC3 dual counter=2.7;PC7 dual conf=0.1
NS(=O)(=O)c1ccc(N2N=C(c3ccccc3)CC2c2cccc(Cl)c2)cc1 (stereo not given)	-8.9	44.1*	-6.2	38.7*	.	.	PC3 dual counter=-30.7;PC7 dual conf=-32.9
CCCCn1nc(C(=O)N(C)C2CCCCC2)c2ccccc2c1=O	-4.8	9.4	8.1	22.1*	1.1	5.2
CCCC1C(C#N)=C(N)Oc2cc(C)n(C)c(=O)c21 (stereo not given)	-1.4	24.1	17.0	17.6	.	.
CCOC(=O)c1ccc(N/C=C/C(=O)c2ccc(OC)c(OC)c2)cc1	2.2	1.3	-15.6	25.4*	-6.3	5.4
CCN(CC)c1ccc(/C=N/NC(=S)NCc2ccccc2)cc1	-8.5	42.8*	3.4	67.0*	.	.	PC3 dual counter=-26.1;PC7 dual conf=-28.9
COc1cc(OC)c(N(C)S(=O)(=O)c2cccc(C(=O)OCC(=O)c3c[nH]c4ccccc34)c2)cc1Cl	-5.7	3.0	-6.7	0.2	.	.
COc1ccc2nc(NC(=O)c3sc4nc(C)cc(C)c4c3N)sc2c1	0.8	71.5*	-2.3	21.1	.	.	PC3 dual counter=-28.5;PC7 dual conf=-35.8
CN(C(=O)CSc1n[nH]c(=O)[nH]c1=O)c1ccccc1	2.0	9.4	5.6	-3.2	.	.
CCOc1ccc(NC(=O)CN(C)C(=O)c2ccc(C3SCCS3)cc2)cc1OCC	-3.7	5.6	-3.6	21.3*	-0.7	1.7
